Assay results published in ChEMBL document CHEMBL4765433, “From methylene bridged diindole to carbonyl linked benzimidazoleindole: Development of potent and metabolically stable PCSK9 modulators” (Eur J Med Chem, 2020).
Activity calls are given as the source filed them. No cut-off for these calls is given here.

Legend:
[1] = Intrinsic clearance in rat liver microsomes measured after 60 mins in presence of NADPH by LC-MS/MS analysis; type: ADME, Microsome; conditions: for Intrinsic clearance in rat liver microsomes: 1 h
[2] = AUC (0 to infinity) in BTBR mouse at 6 mg/kg, ip administered as single dose by LC-MS/MS analysis; type: ADME, organism-based; design: time infinity, route intraperitoneal, dose 6 mg/kg; conditions: in vivo
Method in brief: (§1)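 Mice given a single intraperitoneal dose of 6 mg/kg. Formulation: DMSO (10 %) and Tween 80 (10 %) in PBS (80 %). Plasma samples collected and analysed by LC-MS/MS. AUC is total exposure after the single dose, Cmax is maximum plasma concentration, and T1/2 is half-life.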

[3] = Intrinsic clearance in mouse liver microsomes measured after 60 mins in presence of NADPH by LC-MS/MS analysis; type: ADME, Microsome; conditions: for microsomal intrinsic clearance: microsomes, 1 h
[4] = target: T1, Proprotein convertase subtilisin/kexin type 9 (Homo sapiens, UniProt Q8NBP7); assay: Modulation of PCSK9 in human HepG2 cells assessed as reduction in PCSK9 expression at 1 uM incubated for 24 hrs prior to compound washout followed by compound addition and measured after 24 hrs by ELISA; type: cell-based; design: scale not given: the % may be the effect or the level left; conditions: filed as modulator, time 48.0 hrs
Method in brief: (§2)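 HepG2 cells grown to 90% confluence and plated at 1X105 cells/well, then left to settle overnight. Medium replaced with dose medium containing compound or DMSO vehicle for 24 h, refreshed with the same medium, then incubated 24 h more. Medium collected after centrifugation. PCSK9 measured by sandwich ELISA with TMB read-out at 450 nm. Values normalized to vehicle, mean of n = 3.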

[5] = Half life in mouse liver microsomes measured after 60 mins in presence of NADPH by LC-MS/MS analysis; type: ADME, Microsome; conditions: 1 h
[6] = Cmax in BTBR mouse at 6 mg/kg, ip administered as single dose by LC-MS/MS analysis; type: ADME, organism-based; design: route intraperitoneal, dose 6 mg/kg; conditions: in vivo; method in brief: as §1
HepG2 = assay: Cytotoxicity against human HepG2 cells assessed as reduction in cell viability at <=10 uM by MTT assay; type: cell-based
[7] = Half life in rat liver microsomes measured after 60 mins in presence of NADPH by LC-MS/MS analysis; type: ADME, Microsome; conditions: 1 h
[8] = Half life in BTBR mouse at 6 mg/kg, ip administered as single dose by LC-MS/MS analysis; type: ADME, organism-based; conditions: in vivo; method in brief: as §1
[9] = target: T1, Proprotein convertase subtilisin/kexin type 9; assay: Modulation of PCSK9 in human HepG2 cells assessed as reduction in PCSK9 expression incubated for 24 hrs prior to compound washout followed by compound addition and measured after 24 hrs by ELISA; type: cell-based; method in brief: as §2
[10] = target: T1, Proprotein convertase subtilisin/kexin type 9; assay: Modulation of PCSK9 in human HepG2 cells assessed as reduction in PCSK9 expression at 10 to 100 nM incubated for 24 hrs prior to compound washout followed by compound addition and measured after 24 hrs by ELISA; type: cell-based; conditions: filed as modulator, dose 10-100 nM, time 48.0 hrs
Method in brief: (§3)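 HepG2 cells grown to 90% confluence, plated at 1X105 cells/well and left overnight. Medium then replaced with compound- or vehicle (DMSO)-containing dose medium, refreshed at 24 h, collected after a further 24 h. Secreted PCSK9 measured by sandwich ELISA with TMB read-out at 450 nm. Values normalized to DMSO group, mean of n = 3 ± SD.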

[11] = target: T1, Proprotein convertase subtilisin/kexin type 9; assay: Modulation of PCSK9 in human HepG2 cells assessed as reduction in PCSK9 expression at 1 to 10 uM incubated for 24 hrs prior to compound washout followed by compound addition and measured after 24 hrs by ELISA; type: cell-based; conditions: filed as modulator, dose 1-10 µM, time 48.0 hrs; method in brief: as §3
[12] = target: T1, Proprotein convertase subtilisin/kexin type 9; assay: Modulation of PCSK9 in human HepG2 cells assessed as reduction in PCSK9 expression at 10 nM incubated for 24 hrs prior to compound washout followed by compound addition and measured after 24 hrs by ELISA; type: cell-based; design: scale not given: the % may be the effect or the level left; conditions: time 48.0 hrs; method in brief: as §2
[13] = target: T1, Proprotein convertase subtilisin/kexin type 9; assay: Modulation of PCSK9 in human HepG2 cells assessed as reduction in PCSK9 expression at 100 nM incubated for 24 hrs prior to compound washout followed by compound addition and measured after 24 hrs by ELISA; type: cell-based; design: scale not given: the % may be the effect or the level left; conditions: time 48.0 hrs; method in brief: as §2
[14] = Half life in human liver microsomes measured after 60 mins in presence of NADPH by LC-MS/MS analysis; type: ADME, Microsome; conditions: 1 h
[15] = Intrinsic clearance in human liver microsomes measured after 60 mins in presence of NADPH by LC-MS/MS analysis; type: ADME, Microsome; conditions: 1 h
[16] = liver microsomes, read-out: CLH

T1 sequence (Q8NBP7 31-152 limits assumed): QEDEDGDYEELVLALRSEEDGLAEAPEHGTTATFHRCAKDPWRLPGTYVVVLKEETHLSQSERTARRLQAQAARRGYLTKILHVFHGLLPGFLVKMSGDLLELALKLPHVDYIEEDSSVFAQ
T1 sequence (Q8NBP7 153-692 limits assumed): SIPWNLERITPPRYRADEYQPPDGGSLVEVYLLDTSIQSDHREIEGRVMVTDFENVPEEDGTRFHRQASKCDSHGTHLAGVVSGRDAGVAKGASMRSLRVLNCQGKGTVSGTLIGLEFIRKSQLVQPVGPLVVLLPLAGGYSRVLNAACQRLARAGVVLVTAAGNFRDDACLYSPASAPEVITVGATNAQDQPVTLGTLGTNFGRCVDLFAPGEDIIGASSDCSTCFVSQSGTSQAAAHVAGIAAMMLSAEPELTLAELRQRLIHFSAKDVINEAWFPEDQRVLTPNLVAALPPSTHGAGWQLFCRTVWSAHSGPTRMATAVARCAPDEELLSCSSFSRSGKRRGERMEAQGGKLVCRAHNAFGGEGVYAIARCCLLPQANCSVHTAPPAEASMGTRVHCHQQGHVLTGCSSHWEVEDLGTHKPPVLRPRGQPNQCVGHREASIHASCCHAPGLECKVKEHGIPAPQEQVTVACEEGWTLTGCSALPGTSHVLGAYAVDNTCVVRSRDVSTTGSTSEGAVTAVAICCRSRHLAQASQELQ

With `O=C(c1cc2cc(F)ccc2[nH]1)c1c[nH]c2c(F)cccc12` the “Intrinsic clearance in rat liver microsomes” value [1] was 18.1 µL/min/mg, the AUC(0-inf) [2] was 610 ng·h/mL and the microsomal intrinsic clearance [3] was 34.6 µL/min/mg. For the same compound, the Activity [4] was “Active”, the t1/2 [5] was 40.1 min and the Cmax [6] was 323 ng/mL. The Activity (HepG2) was “Non-Toxic”, the t1/2 [7] was 76.9 min and the half-life [8] was 78.6 min.
With `Cn1c(C(=O)c2cn(CCN3CCOCC3)c3c(F)cccc23)nc2ccc(F)cc21` the EC50 [9] was 11 nM and the Activity (HepG2) was “Non-Toxic”.
With `Fc1ccc2nc(Cc3c[nH]c4c(F)cccc34)n(Cc3cccnc3)c2c1` the Activity (HepG2) was “Non-Toxic”.
In the case of `Cn1c(C(=O)c2c[nH]c3c(F)cccc23)nc2c(F)cccc21`, the Activity [10] is reported as “Active” and the Activity (HepG2) is reported as “Non-Toxic”.
For `CC(C)(C)Cn1c(Cc2c[nH]c3c(F)cccc23)nc2ccc(F)cc21`, the Activity (HepG2) was “Non-Toxic”.
In the case of `Cn1c(C(=O)c2cn(CCCCN3CCOCC3)c3c(F)cccc23)nc2ccc(F)cc21`, the EC50 [9] is reported as 88 nM and the Activity (HepG2) is reported as “Non-Toxic”.
For `O=C(c1nc2ccc(F)cc2[nH]1)c1c[nH]c2c(F)cccc12`, the “Intrinsic clearance in rat liver microsomes” value [1] was 29.4 µL/min/mg, the AUC(0-inf) [2] was 696 ng·h/mL and the microsomal intrinsic clearance [3] was 46.5 µL/min/mg. It also gave an Activity [4] of 90%, a t1/2 [5] of 30 min and a Cmax [6] of 294 ng/mL. The EC50 [9] was 2.46 nM, the Activity (HepG2) was “Non-Toxic” and the t1/2 [7] was 47.8 min. For the same compound, the half-life [8] was 98.4 min.
With `Cn1c(C(=O)c2cn(S(=O)(=O)CCN3CCNCC3)c3c(F)cccc23)nc2ccc(F)cc21` the EC50 [9] was 161 nM and the Activity (HepG2) was “Non-Toxic”.
For `Fc1ccc2nc(Cc3c[nH]c4c(F)cccc34)n(Cc3ccncc3)c2c1`, the Activity (HepG2) was “Non-Toxic”.
With `Cn1c(C(=O)c2c[nH]c3ccc(F)cc23)nc2ccc(F)cc21` the Activity (HepG2) was “Non-Toxic”.
For `O=C(c1nc2ccccc2[nH]1)c1c[nH]c2ccccc12`, the “Intrinsic clearance in rat liver microsomes” value [1] was 33.1 µL/min/mg, the microsomal intrinsic clearance [3] was 54.6 µL/min/mg and the t1/2 [5] was 25.8 min. For the same compound, the Activity (HepG2) was “Non-Toxic” and the t1/2 [7] was 42.4 min.
With `Cn1cc(C(=O)c2nc3ccc(F)cc3n2C)c2cccc(F)c21` the EC50 [9] was 1.21 nM and the Activity (HepG2) was “Non-Toxic”.
For `OCCn1c(Cc2c[nH]c3c(F)cccc23)nc2ccc(F)cc21`, the Activity (HepG2) was “Non-Toxic”.
With `[2H]C([2H])(c1nc2cc(F)ccc2[nH]1)c1c[nH]c2c(F)cccc12` the “Intrinsic clearance in rat liver microsomes” value [1] was 59.1 µL/min/mg, the microsomal intrinsic clearance [3] was 85.2 µL/min/mg and the t1/2 [5] was 16.3 min. For the same compound, the Activity (HepG2) was “Non-Toxic” and the t1/2 [7] was 23.5 min.
For `Cn1c(C(=O)c2cn(S(=O)(=O)CCN3CCOCC3)c3c(F)cccc23)nc2ccc(F)cc21`, the EC50 [9] was 0.69 nM and the Activity (HepG2) was “Non-Toxic”.
For `Cn1c(Cc2c[nH]c3c(F)cccc23)nc2ccc(F)cc21`, the Activity [11] was “Active” and the Activity (HepG2) was “Non-Toxic”.
In the case of `Cn1c(C(=O)c2c[nH]c3c(F)cccc23)nc2ccc(F)cc21`, the microsomal CLint [1, 16] is reported as 23 µL/min/mg, the microsomal CLint [3, 16] is reported as 41.7 µL/min/mg and the EC50 [9] is reported as 0.15 nM. The Activity [12] was 35%, the Activity (HepG2) was “Non-Toxic” and the Activity [13] was 12.5%.
With `CCCCn1cc(C(=O)c2nc3ccc(F)cc3n2C)c2cccc(F)c21` the EC50 [9] was 0.28 nM and the Activity (HepG2) was “Non-Toxic”.
For `Cn1c(C(=O)c2c[nH]c3ccccc23)nc2ccc(F)cc21`, the Activity [10] was “Active” and the Activity (HepG2) was “Non-Toxic”.
With `O=C(c1nc2ccc(F)cc2[nH]1)c1c[nH]c2ccccc12` the Activity (HepG2) was “Non-Toxic”.
For `O=C(c1nc2ccccc2[nH]1)c1c[nH]c2c(F)cccc12`, the Activity (HepG2) was “Non-Toxic”.
For `Fc1ccc2nc(Cc3c[nH]c4c(F)cccc34)n(Cc3ccccc3)c2c1`, the Activity (HepG2) was “Non-Toxic”.
In the case of `Fc1ccc2[nH]c(Cc3c[nH]c4c(F)cccc34)cc2c1`, the “Intrinsic clearance in rat liver microsomes” value [1] is reported as 60.7 µL/min/mg, the microsomal intrinsic clearance [3] is reported as 83.9 µL/min/mg and the t1/2 [14] is reported as 63.9 min. For the same compound, the Activity [4] was “Active”, the t1/2 [5] was 16.5 min and the CLH [15] was 23 µL/min/mg. The t1/2 [7] was 23.2 min.
In the case of `Cn1c(C(=O)c2c[nH]c3cccc(F)c23)nc2ccc(F)cc21`, the Activity (HepG2) is reported as “Non-Toxic”.
In the case of `O=C(c1nc2c(F)cccc2[nH]1)c1c[nH]c2c(F)cccc12`, the Activity (HepG2) is reported as “Non-Toxic”.
For `Fc1ccc2nc(Cc3c[nH]c4c(F)cccc34)n(CCc3ccccc3)c2c1`, the Activity (HepG2) was “Non-Toxic”.
In the case of `CC(C)Cn1c(Cc2c[nH]c3c(F)cccc23)nc2ccc(F)cc21`, the Activity (HepG2) is reported as “Non-Toxic”.
In the case of `Cn1c(C(=O)c2c[nH]c3cc(F)ccc23)nc2ccc(F)cc21`, the Activity (HepG2) is reported as “Non-Toxic”.
In the case of `Cn1c(C(=O)c2c[nH]c3c(F)cccc23)nc2ccccc21`, the Activity [10] is reported as “Active” and the Activity (HepG2) is reported as “Non-Toxic”.
With `Cn1c(C(=O)c2c[nH]c3c(F)cccc23)nc2cc(F)ccc21` the Activity [12] was 34.4%, the Activity (HepG2) was “Non-Toxic” and the Activity [13] was 11.9%.
With `Cn1c(C(=O)c2c[nH]c3c(F)cccc23)nc2cccc(F)c21` the Activity [10] was “Active” and the Activity (HepG2) was “Non-Toxic”.
For `Fc1ccc2nc(Cc3c[nH]c4c(F)cccc34)[nH]c2c1`, the “Intrinsic clearance in rat liver microsomes” value [1] was 145.6 µL/min/mg, the microsomal intrinsic clearance [3] was 194.9 µL/min/mg and the t1/2 [14] was 17.5 min. The Activity [4] was “Active”, the t1/2 [5] was 7.1 min and the CLH [15] was 79.4 µL/min/mg. For the same compound, the EC50 [9] was 348 nM, the Activity (HepG2) was “Non-Toxic” and the t1/2 [7] was 9.5 min.
In the case of `Cn1c(C(=O)c2cn(CCCN3CCOCC3)c3c(F)cccc23)nc2ccc(F)cc21`, the EC50 [9] is reported as 39.9 nM and the Activity (HepG2) is reported as “Non-Toxic”.
